Results: ChEMBL document CHEMBL4513216, “Probing the Open Global Health Chemical Diversity Library for Multistage-Active Starting Points for Next-Generation Antimalarials” (ACS Infect Dis, 2020)

Test: Toxicity liver stage against HepG2, at 10uM
Type: cell-based
Parameters: test concentration 10 uM, cell line HepG2-A16-CD81EGFP
Conditions: human, HepG2-A16-CD81EGFP cells; read-out: INHIBITION
Procedure, shortened: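 Uninfected HepG2-A16-CD81EGFP cells, 3 × 10^3 per well, 1536-well, plated on prespotted compound at 10 μM final, parasite-free screening media added to match infected plates; puromycin 10 μM positive, DMSO 0.5% negative; run in parallel with 48 h PbLuc assay at 37 °C, 5% CO2; viability by CellTiter-Glo luminescence, normalized to controls.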

Row | Compound | cytotoxicity at 10 µM [%]
1 | COc1ccccc1CNc1ccc2nncn2n1 | 10.4
2 | CCSc1nnc(N2CCN(c3ccccc3)CC2)s1 | -6.67
3 | O=C(CCCc1ccccc1)Nc1cnc(N2CCOCC2)nc1 | -13.9
4 | O=C(C[C@@H]1COC[C@H]2CN(Cc3ccsc3)C[C@@H]12)N1CCCC1 | 1.64
5 | CCOC1CC2(CCN(C(C)=O)CC2)c2cc(F)ccc21 (stereo not drawn) | -143
6 | CCS(=O)(=O)N1CCOC2(COCCN(c3nccs3)C2)C1 (stereo not drawn) | 7.4
7 | COCC1c2nnn(CC3CC3)c2CCN1C(=O)c1cnccn1 (stereo not drawn) | -140
8 | CS(=O)(=O)NC[C@@H]1OC[C@H]2CN(C(=O)c3ccccc3)CC[C@H]21 | 10.3
9 | Cc1nc(-c2ccccc2F)sc1C(=O)N1CCN(C)CC1 | 21
10 | CC[C@H](C)[C@H](NC(=O)Cc1csc(-c2cccc(Cl)c2)n1)C(=O)O | -7.48
11 | O=C(NCc1ccccc1)N1CCC2(CC(=O)N(c3ccsc3)C2)C1 (stereo not drawn) | -9.64
12 | Cc1nn(C)c2c(NCc3cccnc3)nc(C(C)C)nc12 | 10.5
13 | COc1cc(NCc2ccncc2)c(-c2nn[nH]n2)cc1OC | 7.91
14 | CC(=O)N1CCCC(Cc2cnc(-n3ccnc3)cn2)C1 (stereo not drawn) | -21.7
15 | O=C(c1cncnc1)N1Cc2ccccc2OC2(CCOCC2)C1 | -8.46
16 | CS(=O)(=O)c1ccc(NC(=O)NC2(c3cccc(F)c3)CC2)cc1 | 2.93
17 | COCCN(C)C(=O)Nc1cc2c(cc1SC)OCCO2 | 4.69
18 | CC(CN1CCOCC1)NC(=O)N1CCN(S(C)(=O)=O)CC1 (stereo not drawn) | 0.243
19 | Cc1noc(CNC(=O)NCCc2ccc(Cl)cc2)n1 | 6.93
20 | CCc1cc(=O)[nH]c(-c2ccc(NC(C)CN3CCOCC3)nc2)n1 (stereo not drawn) | -145
21 | N#CC1COCCN1S(=O)(=O)c1ccc2ccccc2c1 (stereo not drawn) | 6.45

Row | Compound | cytotoxicity at 10 µM [%]
22 | CC(C)C(=O)NS(=O)(=O)CCc1ccccc1 | 0.67
23 | CC(C)NC(=O)N1CCC[C@H]1C(=O)NCCCc1cnn(C)c1 | 0.00333
24 | O=C(CNC(=O)Nc1cccc(-c2nccs2)c1)NCCO | -2.77
25 | Cc1ccc(-c2cnc(CCC(=O)NCCN3CCOCC3)o2)cc1C | 7.36
26 | NC(=O)CCn1ccc(NC(=O)c2ccc(OCC3CC3)cc2)n1 | 5.48
27 | COCc1ccccc1NC(=O)NC(C)c1ccc(C)o1 (stereo not drawn) | 0.205
28 | N#Cc1ccnc(N2CCN(CC(O)c3ccc(F)cc3F)CC2)c1 (stereo not drawn) | -0.626
29 | O=C(c1csc(-c2ccco2)n1)N1CCN2CCCCC2C1 (stereo not drawn) | 5.6
30 | C=C(C)CN(CC)S(=O)(=O)c1ccccc1C#N | -17.1
31 | O=C(Cc1csc(N2CCNC2=O)n1)NC(c1ccccc1)C1CC1 (stereo not drawn) | -136
32 | O=C(CNC(=O)C1CC1)NCCOc1cccc(Cl)c1Cl | 5.04
33 | Clc1nc2ccccn2c1CNCC1CN(C2CC2)CCO1 (stereo not drawn) | -3.06
34 | Cc1cccc(C2(CNC(=O)C(C)NC(N)=O)CCCC2)c1 (stereo not drawn) | 7.19
35 | COc1cc(C(C#N)NC(=O)CC2=CCCCC2)cc(OC)c1OC (stereo not drawn) | 3.2
36 | O=C(CNc1cccc(S(=O)(=O)C(F)F)c1)Nc1ccccc1 | -48.4
37 | CC(=O)c1ccc(CNC(=O)c2cc(C)nn2C)nc1C | 6.21
38 | Cc1nc(CNC(=O)NCC(O)c2cccc(Cl)c2)cs1 (stereo not drawn) | -16.1
39 | CN1CCCCC1c1nc(Cc2cccc(F)c2)no1 (stereo not drawn) | -161
40 | O=C1N(CCc2ccccc2)CCCC12CCN(C(CO)CO)C2 (stereo not drawn) | -3.25
41 | CC(C)Cc1noc(CN(C)c2ncccn2)n1 | 5.23
42 | COc1ccccc1OCCCc1cccc(C#N)n1 | -5.62

Row | Compound | cytotoxicity at 10 µM [%]
43 | CCNC(=O)[C@@H]1C[C@@H](N)CN1C(=O)c1cc2ccccc2[nH]1 | -9.6
44 | CNC(=O)[C@@H]1C[C@H](N)CN1Cc1cc2cc(C)cc(C)c2[nH]c1=O | -1.72
45 | O=C1NCCN(CC2CCCCC2)C1CC(=O)N1CCc2n[nH]cc2C1 (stereo not drawn) | -3.76
46 | CCC[C@@H]1CN(C(=O)CCc2ccco2)C[C@H]1NS(C)(=O)=O | -3.73
47 | CCn1ncnc1C(C)Nc1cc(C2CC2)ncn1 (stereo not drawn) | 2.33
48 | CSc1ncccc1C(=O)N1CCC2(CC1)OCCCC2O (stereo not drawn) | -7.16
49 | COc1ccccc1OCc1cc(C(=O)N2CC(O)C2)n[nH]1 | -1.02
50 | Cc1cccc(C(=O)NCc2ccc(CS(N)(=O)=O)cc2)n1 | -1.07
51 | Cn1cc(CCN2CCOC(CNc3cccnn3)C2)cn1 (stereo not drawn) | 2.11
52 | CC(C)(C)OC(=O)N1CCC(C(=O)NCCNc2ncccn2)CC1 | -10.3
53 | O=C(NCCNc1ncccn1)C1CCN(C(=O)N2CCCC2)CC1 | -6.11
54 | CC(O)CN1CCC(CNCc2ccccc2F)CC1 (stereo not drawn) | -11.4
55 | Cc1noc(C2CCN(C(=O)c3ccc(C(F)(F)F)nc3)CC2)n1 | -6.16
56 | Cc1nnc2n1CCN(C(=O)c1cc(Cl)c(Br)[nH]1)C2 | -4.31
57 | OC(CN1CCC(c2ccn[nH]2)CC1)c1cccc(C(F)(F)F)c1 (stereo not drawn) | -12.1
58 | Cc1cnn(CC2CCCN2C(=O)c2ccccc2-n2cnnn2)c1 (stereo not drawn) | -35.7
59 | Cc1cccc(-n2ncc(C(=O)NCC3CCS(=O)(=O)C3)c2C)c1 (stereo not drawn) | -20.3
60 | COCCCNC(=O)c1c(C)noc1C(C)C | -28.2
61 | CCOc1ncccc1CNC(=O)Nc1ccc(CC)cc1 | -23.7
62 | O=C(CCOc1ccccc1Cl)N1CCN(c2cnccn2)CC1 | -29.2
63 | Cc1nnc(CN2CCN(C(C)c3nc(C4CC4)no3)CC2)o1 (stereo not drawn) | -10.3

Row | Compound | cytotoxicity at 10 µM [%]
64 | O=c1n(CCSCc2ccccc2Br)nc2ccccn12 | -3.95
65 | Cc1ccc(NC2CCN(C(=O)c3ccc(Cl)o3)CC2)nn1 | -0.961
66 | CNc1nc(CNC(=O)Nc2ccccc2-c2noc(C)n2)cs1 | -6.56
67 | CC(C)c1nc(CN2CCCN(Cc3nnc(C4CC4)o3)CC2)no1 | -0.794
68 | CC(NC(N)=O)C(=O)N1CCCN(Cc2nccn2C(C)C)CC1 (stereo not drawn) | 1.95
69 | N#CC1(C(=O)NCC2CCC3(CCNCC3)O2)CC1 (stereo not drawn) | -5.22
70 | Cc1ccc(CN2CCOCC3(CCN(Cc4cccs4)C3)C2)o1 (stereo not drawn) | -5.61
71 | CC(C)CN1CCC2(CC1)C(=O)Nc1ccc(C(=O)N(C)C)cc12 | -1.18
72 | O=C(c1cccnc1)N1CCCC2(CCN(c3ccsc3)C2=O)C1 (stereo not drawn) | -1.29
73 | COCCN1CC[C@]2(CN(Cc3cccnc3)C[C@H]2C)C1=O | -4.66
74 | Cc1nc(CO[C@@H]2CN(Cc3cccs3)[C@@H]3COC[C@@H]32)cs1 | -0.646
75 | Cc1nnc(N2CCCC3(CN(c4ccccn4)CCO3)C2)o1 (stereo not drawn) | -98.8
76 | c1ccc(OCC2CC3(CCN(c4ncccn4)CC3)CO2)nc1 (stereo not drawn) | 0.485
77 | COc1ccccc1-c1c[nH]c(C2CCCN2)n1 (stereo not drawn) | 0.276
78 | Cc1oncc1C(=O)N[C@@H]1CN(c2ncccn2)C[C@@H]2CCCO[C@@H]21 | 6.21
79 | O=C1COC2(CCN(CC3CC3)CC2)CN1c1cncnc1 | -1.87
80 | O=C(O)c1c(-c2cccnc2)ncc2c1CCN(Cc1ccccn1)C2 | -1.43
81 | O=C(NCC1COCc2c(-c3ccncc3)nnn2C1)[C@H]1CCCO1 (stereo partly drawn) | 1.9
82 | Cc1ccc(CN2CCC3(CC2)CCN(Cc2ccoc2)CC3)cc1 | 3.47
83 | COc1cccc(-n2cc3[nH]c(=O)n(C(C)C)n3c2=O)c1 | -7.32
